Activity calls are given as the source filed them. The rule behind the calls is not given here.
Legend:
SK-OV-3 [1] = assay: Cytotoxicity measured in human ovarian cell line SKOV-3 using sulforhodamine B (SRB) assay.; format: functional, cell-based
Procedure, shortened: (§1)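 SRB growth-inhibition assay in human ovarian carcinoma cells: 3000–6000 cells/well attached overnight, then salts (dissolved at 500 μM in water) added in quadruplicate at final 0.05, 0.25, 1, 5 and 25 μM. After 96 h, cells fixed with ice-cold 10% TCA and stained with 0.4% SRB. Mean A540 expressed as % of untreated control; IC50 = concentration giving 50% growth inhibition.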

CH1 [2] = assay: Cytotoxicity measured in human ovarian cell line CH1 using sulforhodamine B (SRB) assay.; format: functional, cell-based; procedure, shortened: as §1
[3] = target: Telomerase reverse transcriptase (Homo sapiens, UniProt O14746); assay: Inhibitory activity against telomerase
Chain of Telomerase reverse transcriptase (O14746 whole entry): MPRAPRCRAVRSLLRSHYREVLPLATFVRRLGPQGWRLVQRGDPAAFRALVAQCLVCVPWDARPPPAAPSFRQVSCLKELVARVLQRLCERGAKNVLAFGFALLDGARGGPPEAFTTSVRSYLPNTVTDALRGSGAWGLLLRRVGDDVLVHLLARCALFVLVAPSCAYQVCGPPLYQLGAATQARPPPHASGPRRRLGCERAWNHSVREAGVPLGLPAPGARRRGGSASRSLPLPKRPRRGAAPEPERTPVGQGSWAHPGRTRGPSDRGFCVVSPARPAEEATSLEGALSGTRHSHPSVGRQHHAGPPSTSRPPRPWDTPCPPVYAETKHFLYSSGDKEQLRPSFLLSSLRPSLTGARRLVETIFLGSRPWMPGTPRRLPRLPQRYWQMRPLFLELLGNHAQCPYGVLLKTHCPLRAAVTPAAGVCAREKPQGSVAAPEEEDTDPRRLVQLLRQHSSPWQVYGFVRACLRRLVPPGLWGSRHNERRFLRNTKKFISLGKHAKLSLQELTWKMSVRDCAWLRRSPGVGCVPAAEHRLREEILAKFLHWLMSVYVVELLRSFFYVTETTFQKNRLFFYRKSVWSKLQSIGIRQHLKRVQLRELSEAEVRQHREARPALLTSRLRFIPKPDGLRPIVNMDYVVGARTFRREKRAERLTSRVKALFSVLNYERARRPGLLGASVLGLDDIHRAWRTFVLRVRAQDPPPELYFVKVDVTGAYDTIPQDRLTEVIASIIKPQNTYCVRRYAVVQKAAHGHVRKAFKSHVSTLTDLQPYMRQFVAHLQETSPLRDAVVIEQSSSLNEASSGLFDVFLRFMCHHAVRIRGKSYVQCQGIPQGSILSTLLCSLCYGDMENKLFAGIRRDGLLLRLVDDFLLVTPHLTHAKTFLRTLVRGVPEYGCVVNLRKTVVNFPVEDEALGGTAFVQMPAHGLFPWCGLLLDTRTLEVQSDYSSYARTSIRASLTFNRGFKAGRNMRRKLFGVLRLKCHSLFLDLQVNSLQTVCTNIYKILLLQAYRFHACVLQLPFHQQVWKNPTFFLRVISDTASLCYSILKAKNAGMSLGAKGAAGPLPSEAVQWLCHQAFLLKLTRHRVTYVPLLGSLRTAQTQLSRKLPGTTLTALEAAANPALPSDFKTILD
Procedure, shortened: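 Modified TRAP with extract from exponentially growing A2780 ovarian carcinoma cells. Telomerase then inactivated at 80 °C for 5 min, CX primer and Taq added, 31 PCR cycles. Products analysed by denaturing PAGE with phosphorimaging/autoradiography, or by filter scintillation counting.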

[4] = target: DNA polymerase I, thermostable (Thermus aquaticus) (UniProt P19821); assay: Inhibitory activity against taq polymerase at 50 uM; No inhibition
Chain of DNA polymerase I, thermostable (Thermus aquaticus) (P19821 whole entry): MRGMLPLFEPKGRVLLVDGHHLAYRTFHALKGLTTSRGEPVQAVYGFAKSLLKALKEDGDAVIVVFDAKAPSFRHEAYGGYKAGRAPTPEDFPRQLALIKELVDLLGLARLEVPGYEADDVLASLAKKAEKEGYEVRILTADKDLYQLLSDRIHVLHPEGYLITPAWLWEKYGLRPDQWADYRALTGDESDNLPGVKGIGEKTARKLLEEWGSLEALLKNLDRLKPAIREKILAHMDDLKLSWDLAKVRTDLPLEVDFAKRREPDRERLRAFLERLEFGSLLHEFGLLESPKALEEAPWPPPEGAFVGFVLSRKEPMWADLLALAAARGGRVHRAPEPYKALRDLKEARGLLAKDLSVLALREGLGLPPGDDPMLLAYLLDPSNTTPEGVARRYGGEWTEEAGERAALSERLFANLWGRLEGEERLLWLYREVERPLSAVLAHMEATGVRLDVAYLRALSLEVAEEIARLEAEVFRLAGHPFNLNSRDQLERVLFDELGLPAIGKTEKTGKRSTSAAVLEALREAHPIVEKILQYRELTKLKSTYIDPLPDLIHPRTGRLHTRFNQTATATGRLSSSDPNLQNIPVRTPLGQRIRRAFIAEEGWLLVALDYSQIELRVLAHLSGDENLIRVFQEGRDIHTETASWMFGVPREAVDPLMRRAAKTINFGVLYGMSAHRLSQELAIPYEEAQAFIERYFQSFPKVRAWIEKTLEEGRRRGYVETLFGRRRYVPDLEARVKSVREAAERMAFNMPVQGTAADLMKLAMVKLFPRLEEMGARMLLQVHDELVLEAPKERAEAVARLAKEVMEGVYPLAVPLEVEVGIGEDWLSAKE

[5] = target: DNA polymerase I, thermostable (Thermus aquaticus) (UniProt P19821); assay: Inhibitory activity against taq polymerase at 20 uM; No inhibition
A2780 [6] = assay: Cytotoxicity measured in human ovarian cell line A2780 using sulforhodamine B (SRB) assay; format: functional, cell-based; procedure, shortened: as §1
[7] = target: DNA polymerase I, thermostable (Thermus aquaticus) (UniProt P19821); assay: Inhibitory activity against taq polymerase at 10 uM; No inhibition
[8] = target: DNA polymerase I, thermostable (Thermus aquaticus) (UniProt P19821); assay: Inhibitory activity against taq polymerase at 50 uM; Significant
[9] = target: DNA polymerase I, thermostable (Thermus aquaticus) (UniProt P19821); assay: Inhibitory activity against taq polymerase at 50 uM; Slight
A2780 [10] = assay: Cytotoxicity activity of the compound was measured in human ovarian cell line A2780 using sulforhodamine B (SRB) assay; format: functional, cell-based; procedure, shortened: as §1
CH1 [11] = assay: Cytotoxicity activity was measured in human ovarian cell line CH1 using sulforhodamine B (SRB) assay; format: functional, cell-based; procedure, shortened: as §1
SK-OV-3 [12] = assay: Cytotoxicity activity was measured in human ovarian cell line SKOV-3 using sulforhodamine B (SRB) assay; format: functional, cell-based; procedure, shortened: as §1

SMILES	IC50 (SK-OV-3 [1]) [µM]	IC50 (CH1 [2]) [µM]	IC50 [3] [µM]	inhibition [4]	inhibition [5]	IC50 (A2780 [6]) [µM]	inhibition [7]	inhibition [8]	inhibition [9]	IC50 (A2780 [10]) [µM]	IC50 (CH1 [11]) [µM]	IC50 (SK-OV-3 [12]) [µM]
CCC1CCCCN1CCC(=O)Nc1ccc2c(c1)C(=O)c1cc(NC(=O)CCN3CCCCC3CC)ccc1-2 (stereo not drawn)	3.15	2.15	14	inactive	inactive	2.2	inactive	–	–	–	–	–
C[N+]1(CCC(=O)Nc2ccc3c(c2)C(=O)c2cc(NC(=O)CC[N+]4(C)CCCCC4CCO)ccc2-3)CCCCC1CCO (stereo not drawn)	5.2	3.15	> 20	–	inactive	5.2	inactive	Significant	–	–	–	–
CCC1CCCC[N+]1(C)CCC(=O)Nc1ccc2c(c1)C(=O)c1cc(NC(=O)CC[N+]3(C)CCCCC3CC)ccc1-2 (stereo not drawn)	2.6	2.35	> 20	–	inactive	2.9	inactive	–	Weak inhibition	–	–	–
O=C(CCN1CCCCC1)Nc1ccc2c(c1)C(=O)c1cc(NC(=O)CCN3CCCCC3)ccc1-2	11	7.6	9	inactive	inactive	11	inactive	–	–	–	–	–
O=C(CCN1CCCCC1CCO)Nc1ccc2c(c1)C(=O)c1cc(NC(=O)CCN3CCCCC3CCO)ccc1-2 (stereo not drawn)	20	14.5	16.5	inactive	inactive	> 25	inactive	–	–	–	–	–
O=C(CCN1CCCCC1CO)Nc1ccc2c(c1)C(=O)c1cc(NC(=O)CCN3CCCCC3CO)ccc1-2 (stereo not drawn)	15	14	8	inactive	inactive	13	inactive	–	–	–	–	–
O=C(CCN1CCN(c2ccccc2)CC1)Nc1ccc2c(c1)C(=O)c1cc(NC(=O)CCN3CCN(c4ccccc4)CC3)ccc1-2	> 25	> 25	> 50	inactive	inactive	> 25	inactive	–	–	–	–	–
CN1CCN(CCC(=O)Nc2ccc3c(c2)C(=O)c2cc(NC(=O)CCN4CCN(C)CC4)ccc2-3)CC1	> 25	> 25	44	inactive	inactive	–	inactive	–	–	> 25	–	–
CCN(CC)CCC(=O)Nc1ccc2c(c1)C(=O)c1cc(NC(=O)CCN(CC)CC)ccc1-2	9.65	8	15.5	inactive	inactive	14	inactive	–	–	–	–	–
O=C(CCN1CCOCC1)Nc1ccc2c(c1)C(=O)c1cc(NC(=O)CCN3CCOCC3)ccc1-2	> 25	> 25	> 50	inactive	inactive	> 25	inactive	–	–	–	–	–
CC1CCCCN1CCC(=O)Nc1ccc2c(c1)C(=O)c1cc(NC(=O)CCN3CCCCC3C)ccc1-2 (stereo not drawn)	12	1.8	12	inactive	inactive	10.5	inactive	–	–	–	–	–
C[N+]1(CCC(=O)Nc2ccc3c(c2)C(=O)c2cc(NC(=O)CC[N+]4(C)CCC(O)CC4)ccc2-3)CCC(O)CC1 (stereo not drawn)	–	–	> 20	–	inactive	2.4	inactive	–	Weak inhibition	–	1.95	4.7
CC1CCN(CCC(=O)Nc2ccc3c(c2)C(=O)c2cc(NC(=O)CCN4CCC(C)CC4)ccc2-3)CC1	7.6	> 25	> 20	inactive	inactive	2.2	inactive	–	–	–	–	–
O=C(CCN1CCC(O)CC1)Nc1ccc2c(c1)C(=O)c1cc(NC(=O)CCN3CCC(O)CC3)ccc1-2	> 25	> 25	18.5	inactive	inactive	> 25	inactive	–	–	–	–	–
CC1CC[N+](C)(CCC(=O)Nc2ccc3c(c2)C(=O)c2cc(NC(=O)CC[N+]4(C)CCC(C)CC4)ccc2-3)CC1 (stereo not drawn)	3.75	> 25	> 20	–	inactive	2.5	inactive	–	Weak inhibition	–	–	–
C[N+](C)(C)CCC(=O)Nc1ccc2c(c1)C(=O)c1cc(NC(=O)CC[N+](C)(C)C)ccc1-2	1.95	1.95	18.5	inactive	inactive	2.25	inactive	–	–	–	–	–
C[N+]1(CCC(=O)Nc2ccc3c(c2)C(=O)c2cc(NC(=O)CC[N+]4(C)CCCCC4)ccc2-3)CCCCC1	3.9	5.2	21	inactive	inactive	4.3	inactive	–	–	–	–	–
CCN(CC)CCC(=O)Nc1ccc2c(c1)C(=O)c1cc(NC(=O)CCN(CC)CC)ccc1C2=O	–	–	–	–	–	2.15	–	–	–	–	–	–
CC[N+](C)(CC)CCC(=O)Nc1ccc2c(c1)C(=O)c1cc(NC(=O)CC[N+](C)(CC)CC)ccc1-2	2.4	2.45	25.4	inactive	inactive	3.7	inactive	–	–	–	–	–
O=C(CCN1CCN(c2ccccn2)CC1)Nc1ccc2c(c1)C(=O)c1cc(NC(=O)CCN3CCN(c4ccccn4)CC3)ccc1-2	> 25	> 25	> 50	inactive	inactive	> 25	inactive	–	–	–	–	–
C[N+]1(CCC(=O)Nc2ccc3c(c2)C(=O)c2cc(NC(=O)CC[N+]4(C)CCCCC4CO)ccc2-3)CCCCC1CO (stereo not drawn)	4.3	4.2	33	inactive	inactive	3.75	inactive	–	–	–	–	–
O=C(CCN1CCN(Cc2ccccc2)CC1)Nc1ccc2c(c1)C(=O)c1cc(NC(=O)CCN3CCN(Cc4ccccc4)CC3)ccc1-2	> 25	> 25	> 50	inactive	inactive	> 25	inactive	–	–	–	–	–
CCN1CCN(CCC(=O)Nc2ccc3c(c2)C(=O)c2cc(NC(=O)CCN4CCN(CC)CC4)ccc2-3)CC1	> 25	> 25	17	inactive	inactive	> 25	inactive	–	–	–	–	–
O=C(CCN1CCN(c2ncccn2)CC1)Nc1ccc2c(c1)C(=O)c1cc(NC(=O)CCN3CCN(c4ncccn4)CC3)ccc1-2	> 25	> 25	> 50	inactive	inactive	> 25	inactive	–	–	–	–	–
CN(C)CCC(=O)Nc1ccc2c(c1)C(=O)c1cc(NC(=O)CCN(C)C)ccc1-2	8.2	8.5	16.2	inactive	inactive	12	inactive	–	–	–	–	–
CC1CCCC[N+]1(C)CCC(=O)Nc1ccc2c(c1)C(=O)c1cc(NC(=O)CC[N+]3(C)CCCCC3C)ccc1-2 (stereo not drawn)	3.95	2.6	> 20	–	inactive	4.85	inactive	–	Weak inhibition	–	–	–
C[N+]1(CCC(=O)Nc2ccc3c(c2)C(=O)c2cc(NC(=O)CC[N+]4(C)CCOCC4)ccc2-3)CCOCC1	2.45	2.15	27.3	inactive	inactive	2.55	inactive	–	–	–	–	–

Reference: ChEMBL document CHEMBL1132274, “2,7-Disubstituted amidofluorenone derivatives as inhibitors of human telomerase” (J Med Chem, 1999)
